The results in this text go back to publication PMC10993231 (RSC Advances, 2024).

The data set in a line: Stability of radiolabeled peptide in human plasma. Type of data set: in vitro ADME. The note with it: 37 °C, TLC read-out. The method, boiled down: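 The peptide was dissolved in DMSO and diluted with water, then iodinated with 131I (3 mCi) and chloramine-T in 0.05 mol L−1 PBS, pH 7.4. The mixture was vortexed 2 min at room temperature and the reaction stopped with sodium metabisulfite. The 131I-peptide was incubated with human plasma at 37 °C for up to 72 h to gauge proteolytic degradation.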

In the case of ^131I-cWIWLYA (head to tail), the “Radioactivity remaining after incubation in human plasma” value reads like this: (5 h incubation) greater than 90%; (72 hours incubation) 57.5%.
